Data on 45 molecules can be found in ChEMBL document CHEMBL1140903, “Reactions of functionalized sulfonamides: application to lowering the lipophilicity of cytosolic phospholipase A2alpha inhibitors” (J Med Chem, 2009).

Where only a bound is given, the exact number is not on record here.

In one experiment the test system is Blood. Put plainly: Inhibition of A23187-induced TBX2 release in Sprague-Dawley rat whole blood. It is filed as functional, tissue-based. In a few lines:
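Rat whole blood is stimulated with calcium ionophore A23187, and thromboxane B2 is the read-out (cPLA2α- and COX-1-dependent). IC50 is taken from at least two runs, each run the mean of triplicate assays.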

The target of experiment [1] is T1, Cytosolic phospholipase A2 (Homo sapiens, UniProt P47712).
T1 sequence (P47712 whole entry): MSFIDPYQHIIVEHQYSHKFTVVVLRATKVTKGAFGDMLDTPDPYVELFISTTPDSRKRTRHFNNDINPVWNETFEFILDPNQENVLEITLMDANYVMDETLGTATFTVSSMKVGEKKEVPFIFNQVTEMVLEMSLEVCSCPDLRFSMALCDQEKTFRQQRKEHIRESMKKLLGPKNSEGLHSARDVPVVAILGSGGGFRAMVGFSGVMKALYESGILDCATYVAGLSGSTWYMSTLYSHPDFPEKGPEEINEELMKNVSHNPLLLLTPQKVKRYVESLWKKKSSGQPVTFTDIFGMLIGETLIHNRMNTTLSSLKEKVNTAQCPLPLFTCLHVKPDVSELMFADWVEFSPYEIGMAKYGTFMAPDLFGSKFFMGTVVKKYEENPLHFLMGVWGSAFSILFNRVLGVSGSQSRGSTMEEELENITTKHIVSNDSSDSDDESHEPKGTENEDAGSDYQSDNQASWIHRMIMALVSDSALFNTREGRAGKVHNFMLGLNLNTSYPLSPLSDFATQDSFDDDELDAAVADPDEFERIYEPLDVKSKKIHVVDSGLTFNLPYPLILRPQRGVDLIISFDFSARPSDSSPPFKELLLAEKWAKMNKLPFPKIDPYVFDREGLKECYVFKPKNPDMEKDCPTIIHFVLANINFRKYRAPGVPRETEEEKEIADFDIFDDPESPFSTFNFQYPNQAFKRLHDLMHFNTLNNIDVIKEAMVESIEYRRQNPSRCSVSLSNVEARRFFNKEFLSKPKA
The experiment is described as follows: Inhibition of human cytosolic PLA2alpha by GLU micelle assay. In short, it runs like this:
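Purified human cPLA2α with the substrate 7-hydroxycoumarinyl-γ-linolenate (GLU), presented in micelles containing a high concentration of detergent and lipid. IC50 is taken from at least two runs, each run the mean of duplicate assays.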

Consider `O=C(O)c1ccc(OCCc2c(CCNS(=O)(=O)CSc3ccccc3Cl)n(C(c3ccccc3)c3ccccc3)c3ccc(Cl)cc23)cc1`, for which the figures for the IC50 (in the experiment with Blood; in experiment [1]) were 90 nM and 150 nM, respectively. On the same counts, the results for `O=C(O)c1ccc(OCCc2c(CCNS(=O)(=O)CCn3ccnn3)n(C(c3ccccc3)c3ccccc3)c3ccc(Cl)cc23)cc1` are 200 nM and 500 nM. The matching figures for `O=Cc1ccccc1CS(=O)(=O)NCCc1c(CCCc2ccc(C(=O)O)cc2)c2cc(Cl)ccc2n1C(c1ccccc1)c1ccccc1`: 50 nM and 200 nM.

On to `O=C(O)c1ccc(OCCc2c(CCNS(=O)(=O)Cc3ccccc3)n(C(c3ccccc3)c3ccccc3)c3ccc(Cl)cc23)cc1`, for which 120 nM corresponded to half-maximal inhibition with Blood (IC50).

As to `CC(=O)N1CCN(Cc2ccccc2CS(=O)(=O)NCCc2c(CCCc3ccc(C(=O)O)cc3)c3cc(Cl)ccc3n2C(c2ccccc2)c2ccccc2)CC1`, the IC50 with Blood was 34 nM; in experiment [1], 6 nM. Consider `CC1CN(CCS(=O)(=O)NCCc2c(CCOc3ccc(C(=O)O)cc3)c3cc(Cl)ccc3n2C(c2ccccc2)c2ccccc2)CC(C)N1` (stereo not drawn), for which, in the experiment on Blood, the 50% inhibitory concentration (IC50) is over 10000 nM. For the molecule `O=C(O)c1ccc(OCCc2c(CCNS(=O)(=O)CCN3CC4CC3CO4)n(C(c3ccccc3)c3ccccc3)c3ccc(Cl)cc23)cc1` (stereo not drawn), the IC50 in the experiment with Blood worked out at 400 nM; in experiment [1] it was 250 nM. On the same counts, the results for `O=C(O)c1ccc(OCCc2c(CCNS(=O)(=O)CSc3ccc(F)c(Cl)c3)n(C(c3ccccc3)c3ccccc3)c3ccc(Cl)cc23)cc1` are 70 nM and 170 nM. Consider `O=C(O)c1ccc(OCCc2c(CCNS(=O)(=O)CSc3cc(Cl)cc(Cl)c3)n(C(c3ccccc3)c3ccccc3)c3ccc(Cl)cc23)cc1`, for which the figures for the IC50 (in the experiment with Blood; in experiment [1]) were 140 nM and 200 nM, respectively. In turn, `CN(C)C1CCN(CCS(=O)(=O)NCCc2c(CCOc3ccc(C(=O)O)cc3)c3cc(Cl)ccc3n2C(c2ccccc2)c2ccccc2)C1` (stereo not drawn) gave an IC50 with Blood of over 1250 nM.

On to `CC1CCCN(CCS(=O)(=O)NCCc2c(CCOc3ccc(C(=O)O)cc3)c3cc(Cl)ccc3n2C(c2ccccc2)c2ccccc2)C1` (stereo not drawn), for which the half-maximal inhibitory concentration (IC50) amounted to 200 nM in the experiment on Blood and 350 nM in experiment [1].

For `Cc1cc(C)n(CCS(=O)(=O)NCCc2c(CCCc3ccc(C(=O)O)cc3)c3cc(Cl)ccc3n2C(c2ccccc2)c2ccccc2)n1`, the 50% inhibitory concentration (IC50) with Blood worked out at 110 nM; in experiment [1], 300 nM.

As to `COc1ccc(OC)c(SCS(=O)(=O)NCCc2c(CCOc3ccc(C(=O)O)cc3)c3cc(Cl)ccc3n2C(c2ccccc2)c2ccccc2)c1`, the 50% inhibitory concentration (IC50) in the experiment with Blood was found to be 240 nM; in experiment [1] it was 330 nM. On the same counts, the results for `O=C(O)c1ccc(OCCc2c(CCNS(=O)(=O)CSc3ccccc3)n(C(c3ccccc3)c3ccccc3)c3ccc(Cl)cc23)cc1` are 75 nM and 190 nM. Take `C[C@@H]1COC[C@H](C)N1CCS(=O)(=O)NCCc1c(CCOc2ccc(C(=O)O)cc2)c2cc(Cl)ccc2n1C(c1ccccc1)c1ccccc1`: the 50% inhibitory concentration (IC50) in the experiment on Blood stood at 340 nM; in experiment [1] it was 450 nM. As to `Cc1ccn(CCS(=O)(=O)NCCc2c(CCOc3ccc(C(=O)O)cc3)c3cc(Cl)ccc3n2C(c2ccccc2)c2ccccc2)n1`, the figures for the IC50 (with Blood; in experiment [1]) were 200 nM and 510 nM, respectively. For `O=C(O)c1ccc(OCCc2c(CCNS(=O)(=O)CCn3ccnc3)n(C(c3ccccc3)c3ccccc3)c3ccc(Cl)cc23)cc1`, the IC50 in the experiment on Blood was 5800 nM. Regarding `O=C(O)c1ccc(OCCc2c(CCNS(=O)(=O)CCN3CCN(c4ccccn4)CC3)n(C(c3ccccc3)c3ccccc3)c3ccc(Cl)cc23)cc1`, the half-maximal inhibitory concentration (IC50) was determined as 210 nM in the experiment on Blood and 290 nM in experiment [1]. On the same counts, the results for `O=C(O)c1ccc(OCCc2c(CCNS(=O)(=O)CCN3CCCCC3)n(C(c3ccccc3)c3ccccc3)c3ccc(Cl)cc23)cc1` are 140 nM and 360 nM.

Consider `O=C(O)c1ccc(OCCc2c(CCNS(=O)(=O)CCN3CCC(O)C3)n(C(c3ccccc3)c3ccccc3)c3ccc(Cl)cc23)cc1` (stereo not drawn), for which the IC50 in the experiment with Blood came to 310 nM; in experiment [1], 700 nM.

In the experiment with Blood, `CC(=O)N1CCN(CCS(=O)(=O)NCCc2c(CCOc3ccc(C(=O)O)cc3)c3cc(Cl)ccc3n2C(c2ccccc2)c2ccccc2)CC1` gave an IC50 of 240 nM. On the same count and under the same terms, under `O=C(O)c1ccc(OCCc2c(CCNS(=O)(=O)CCn3cccn3)n(C(c3ccccc3)c3ccccc3)c3ccc(Cl)cc23)cc1` stands 540 nM; under `CC1CCCC(C)N1CCS(=O)(=O)NCCc1c(CCCc2ccc(C(=O)O)cc2)c2cc(Cl)ccc2n1C(c1ccccc1)c1ccccc1` (stereo not drawn), 50 nM. Take `O=C(O)c1ccc(OCCc2c(CCNS(=O)(=O)CSc3ccc(Cl)cc3Cl)n(C(c3ccccc3)c3ccccc3)c3ccc(Cl)cc23)cc1`: the half-maximal inhibitory concentration (IC50) with Blood was 80 nM; in experiment [1] it was 300 nM. On the same counts, the results for `Cc1cccc(C)c1SCS(=O)(=O)NCCc1c(CCOc2ccc(C(=O)O)cc2)c2cc(Cl)ccc2n1C(c1ccccc1)c1ccccc1` are 300 nM and 330 nM.

Regarding `CCN(CC)Cc1ccccc1CS(=O)(=O)NCCc1c(CCCc2ccc(C(=O)O)cc2)c2cc(Cl)ccc2n1C(c1ccccc1)c1ccccc1`, the results for the 50% inhibitory concentration (IC50) (in the experiment on Blood; in experiment [1]) were 37 nM and 30 nM, respectively. On the same counts, the results for `Cc1cnn(CCS(=O)(=O)NCCc2c(CCOc3ccc(C(=O)O)cc3)c3cc(Cl)ccc3n2C(c2ccccc2)c2ccccc2)c1` are 280 nM and 760 nM.

As to `COc1ccccc1S(=O)(=O)NCCc1c(CCCc2ccc(C(=O)O)cc2)c2cc(Cl)ccc2n1C(c1ccccc1)c1ccccc1`, the concentration for half-maximal inhibition (IC50) stood at 200 nM in the experiment on Blood and 100 nM in experiment [1]. On the same counts, the results for `Cc1cccc(C)c1CS(=O)(=O)NCCc1c(CCCc2ccc(C(=O)O)cc2)c2cc(Cl)ccc2n1C(c1ccccc1)c1ccccc1` are 30 nM and 10 nM.

For the molecule `O=C(O)c1ccc(OCCc2c(CCNS(=O)(=O)CCN3CCNC3=S)n(C(c3ccccc3)c3ccccc3)c3ccc(Cl)cc23)cc1`, the figures for the IC50 (with Blood; in experiment [1]) were 5000 nM and 750 nM, respectively. The matching figures for `C[C@@H]1CCC[C@H](C)N1CCS(=O)(=O)NCCc1c(CCOc2ccc(C(=O)O)cc2)c2cc(Cl)ccc2n1C(c1ccccc1)c1ccccc1`: 100 nM and 250 nM. On the same counts, the results for `CC(=O)N1C(C)CN(CCS(=O)(=O)NCCc2c(CCOc3ccc(C(=O)O)cc3)c3cc(Cl)ccc3n2C(c2ccccc2)c2ccccc2)CC1C` (stereo not drawn) are 1200 nM and 270 nM. On the same counts, the results for `O=C(O)c1ccc(OCCc2c(CCNS(=O)(=O)CCn3cncn3)n(C(c3ccccc3)c3ccccc3)c3ccc(Cl)cc23)cc1` are 1500 nM and 410 nM. Consider `O=C(O)c1ccc(OCCc2c(CCNS(=O)(=O)CSc3c(Cl)cccc3Cl)n(C(c3ccccc3)c3ccccc3)c3ccc(Cl)cc23)cc1`, for which the figures for the IC50 (in the experiment with Blood; in experiment [1]) were 160 nM and 600 nM, respectively.

On to `CC1CCN(CCS(=O)(=O)NCCc2c(CCOc3ccc(C(=O)O)cc3)c3cc(Cl)ccc3n2C(c2ccccc2)c2ccccc2)CC1`, for which the 50% inhibitory concentration (IC50) in the experiment on Blood is 200 nM; in experiment [1], 220 nM.

On to `Cc1ccccc1SCS(=O)(=O)NCCc1c(CCOc2ccc(C(=O)O)cc2)c2cc(Cl)ccc2n1C(c1ccccc1)c1ccccc1`, for which the IC50 in the experiment on Blood came out at 80 nM; in experiment [1], 150 nM. For `O=C(O)c1ccc(OCCc2c(CCNS(=O)(=O)CCN3CCSC3)n(C(c3ccccc3)c3ccccc3)c3ccc(Cl)cc23)cc1`, in the experiment with Blood, the IC50 turned out to be 320 nM. On to `O=C(O)c1ccc(OCCc2c(CCNS(=O)(=O)CCc3ccccc3)n(C(c3ccccc3)c3ccccc3)c3ccc(Cl)cc23)cc1`, for which the values for the half-maximal inhibitory concentration (IC50) (in the experiment with Blood; in experiment [1]) were 630 nM and 500 nM, respectively. On to `COC[C@@H]1CCCN1CCS(=O)(=O)NCCc1c(CCOc2ccc(C(=O)O)cc2)c2cc(Cl)ccc2n1C(c1ccccc1)c1ccccc1`, for which the half-maximal inhibitory concentration (IC50) turned out to be 330 nM in the experiment on Blood and 250 nM in experiment [1].

For the molecule `O=C(O)c1ccc(OCCc2c(CCNS(=O)(=O)CCN3CCCC3)n(C(c3ccccc3)c3ccccc3)c3ccc(Cl)cc23)cc1`, the concentration for half-maximal inhibition (IC50) in the experiment with Blood came out at 330 nM; in experiment [1] it was 350 nM. `O=C(O)c1ccc(OCCc2c(CCNS(=O)(=O)Cc3ccc(Cl)c(Cl)c3)n(C(c3ccccc3)c3ccccc3)c3ccc(Cl)cc23)cc1` [ECOPLADIB] came in with a concentration for half-maximal inhibition (IC50) in the experiment on Blood of 110 nM. Same read-out and setting: for `CC1C(=O)NCCN1CCS(=O)(=O)NCCc1c(CCOc2ccc(C(=O)O)cc2)c2cc(Cl)ccc2n1C(c1ccccc1)c1ccccc1` (stereo not drawn) the value was 480 nM. `O=C(O)c1ccc(CCCc2c(CCNS(=O)(=O)Cc3ccccc3CN3CCNCC3)n(C(c3ccccc3)c3ccccc3)c3ccc(Cl)cc23)cc1`: the figures for the IC50 (with Blood; in experiment [1]) were 170 nM and 13 nM, respectively. Consider `O=C(O)c1ccc(CCCc2c(CCNS(=O)(=O)Cc3ccccc3CO)n(C(c3ccccc3)c3ccccc3)c3ccc(Cl)cc23)cc1`, for which, in the experiment on Blood, the IC50 turned out to be 28 nM.

For the molecule `O=C(O)c1ccc(CCCc2c(CCNS(=O)(=O)Cc3ccccc3CN3CCOCC3)n(C(c3ccccc3)c3ccccc3)c3ccc(Cl)cc23)cc1`, the half-inhibitory concentration (IC50) in the experiment with Blood turned out to be 20 nM.
